Key:
Format in all cases: functional
EKVX = experiment: Growth inhibition of human EKVX cells incubated for 48 hrs by sulforhodamine B assay
Method in brief: (§1)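 NCI-60 five-dose screen at 0.01, 0.1, 1, 10 and 100 µM, 48 h incubation, sulforhodamine B end point. GI50 (50% decrease in net growth), TGI (total growth inhibition) and LC50 (net 50% loss of initial cells) taken from log concentration versus % growth inhibition curves.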

NCI-H23 = experiment: Growth inhibition of human NCI-H23 cells incubated for 48 hrs by sulforhodamine B assay; conditions: NCI-H23, 48 h; method in brief: as §1
NCI-H322M = experiment: Growth inhibition of human NCI-H322M cells incubated for 48 hrs by sulforhodamine B assay; method in brief: as §1
COLO 205 = experiment: Growth inhibition of human COLO205 cells incubated for 48 hrs by sulforhodamine B assay; conditions: COLO 205, 48 h; method in brief: as §1
HCT-15 = experiment: Growth inhibition of human HCT15 cells incubated for 48 hrs by sulforhodamine B assay; conditions: HCT-15, 48 h; method in brief: as §1
HT-29 = experiment: Growth inhibition of human HT-29 cells incubated for 48 hrs by sulforhodamine B assay; conditions: HT-29, 48 h; method in brief: as §1
KM12 = experiment: Growth inhibition of human KM12 cells incubated for 48 hrs by sulforhodamine B assay; conditions: KM12, 48 h; method in brief: as §1
SF-268 = experiment: Growth inhibition of human SF268 cells incubated for 48 hrs by sulforhodamine B assay; conditions: SF-268, 48 h
Method in brief: (§2)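 NCI 60 human tumour cell line panel, five-dose study at 0.01, 0.1, 1, 10 and 100 µM, 48 h incubation. Sulforhodamine B protein-binding dye end point. GI50 (50% decrease in net cell growth), TGI (total growth inhibition) and LC50 (net 50% loss of initial cells) read from log concentration versus % growth inhibition curves.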

SNB-19 [1] = experiment: Growth inhibition of human SNB19 cells incubated for 48 hrs by sulforhodamine B assay; conditions: SNB-19, 48 h; method in brief: as §2
SNB-75 = experiment: Growth inhibition of human SNB75 cells incubated for 48 hrs by sulforhodamine B assay; conditions: SNB-75, 48 h; method in brief: as §2
M14 = experiment: Growth inhibition of human M14 cells incubated for 48 hrs by sulforhodamine B assay; conditions: M14, 48 h; method in brief: as §1
SK-MEL-5 = experiment: Growth inhibition of human SK-MEL-5 cells incubated for 48 hrs by sulforhodamine B assay; conditions: SK-MEL-5, 48 h; method in brief: as §2
IGROV-1 = experiment: Growth inhibition of human IGROV1 cells incubated for 48 hrs by sulforhodamine B assay; conditions: IGROV-1, 48 h; method in brief: as §1
OVCAR-4 = experiment: Growth inhibition of human OVCAR4 cells incubated for 48 hrs by sulforhodamine B assay; conditions: OVCAR-4, 48 h; method in brief: as §1
OVCAR-8 = experiment: Growth inhibition of human OVCAR8 cells incubated for 48 hrs by sulforhodamine B assay; conditions: OVCAR-8, 48 h; method in brief: as §1
786-0 = experiment: Growth inhibition of human 786-0 cells incubated for 48 hrs by sulforhodamine B assay; conditions: 786-0, 48 h; method in brief: as §1
A498 = experiment: Growth inhibition of human A498 cells incubated for 48 hrs by sulforhodamine B assay; conditions: A498, 48 h; method in brief: as §1
ACHN = experiment: Growth inhibition of human ACHN cells incubated for 48 hrs by sulforhodamine B assay; method in brief: as §1
RXF 393 = experiment: Growth inhibition of human RXF393 cells incubated for 48 hrs by sulforhodamine B assay; conditions: RXF 393, 48 h; method in brief: as §2
SN12C = experiment: Growth inhibition of human SN12C cells incubated for 48 hrs by sulforhodamine B assay; method in brief: as §2
TK-10 = experiment: Growth inhibition of human TK10 cells incubated for 48 hrs by sulforhodamine B assay; conditions: TK-10, 48 h; method in brief: as §2
PC-3 = experiment: Growth inhibition of human PC3 cells incubated for 48 hrs by sulforhodamine B assay; conditions: PC-3, 48 h; method in brief: as §1
MDA-MB-231 = experiment: Growth inhibition of human MDA-MB-231 cells incubated for 48 hrs by sulforhodamine B assay; conditions: MDA-MB-231, 48 h; method in brief: as §1
Hs-578T = experiment: Growth inhibition of human Hs 578T cells incubated for 48 hrs by sulforhodamine B assay; method in brief: as §1
BT-549 = experiment: Growth inhibition of human BT549 cells incubated for 48 hrs by sulforhodamine B assay; conditions: BT-549, 48 h; method in brief: as §1
MDA-MB-468 = experiment: Growth inhibition of human MDA-MB-468 cells incubated for 48 hrs by sulforhodamine B assay; conditions: MDA-MB-468, 48 h; method in brief: as §1
HOP-92 = experiment: Anticancer activity against human HOP92 cells assessed as cell growth at 10 uM after 48 hrs by sulforhodamine B assay relative to control; conditions: HOP-92, 48 h, read-out: Activity
Method in brief: (§3)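 Single-dose NCI-60 panel screen: compound added at 10 µM and the culture incubated 48 h. The end point was read by protein staining with sulforhodamine B. The value is percent growth of treated cells relative to untreated control cells, reported as a mean graph across the panel.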

SF-539 = experiment: Anticancer activity against human SF539 cells assessed as cell growth at 10 uM after 48 hrs by sulforhodamine B assay relative to control; conditions: SF-539, 48 h, read-out: Activity; method in brief: as §3
SNB-19 [2] = experiment: Anticancer activity against human SNB19 cells assessed as cell growth at 10 uM after 48 hrs by sulforhodamine B assay relative to control; conditions: SNB-19, 48 h, read-out: Activity; method in brief: as §3
[3] = read-out: LC50 (the source's name)

Q: Which results are given for C=C1CC[C@@H]2[C@](C)(COC(C)=O)[C@H](OC(C)=O)CC[C@@]2(C)[C@H]1CC(Nc1ccc(S(=O)(=O)Nc2nccc(C)n2)cc1)C1=CCOC1=O (stereo partly specified)?
A: GI50 (EKVX): 13.9 µM; TGI (EKVX): 27.1 µM; CC50 (EKVX; [3]): 52.7 µM; GI50 (NCI-H23): 3.78 µM; TGI (NCI-H23): 16 µM; CC50 (NCI-H23; [3]): 50.6 µM; GI50 (NCI-H322M): 11.3 µM; TGI (NCI-H322M): 23.9 µM; CC50 (NCI-H322M; [3]): 50.7 µM; GI50 (COLO 205): 2.09 µM; TGI (COLO 205): 4.66 µM; CC50 (COLO 205; [3]): 11.9 µM; GI50 (HCT-15): 1.79 µM; TGI (HCT-15): 4.24 µM; CC50 (HCT-15; [3]): 10.2 µM; GI50 (HT-29): 2.02 µM; TGI (HT-29): 4.24 µM; CC50 (HT-29; [3]): 8.93 µM; GI50 (KM12): 4.59 µM; TGI (KM12): 16.4 µM; CC50 (KM12; [3]): 44.4 µM; GI50 (SF-268): 6.19 µM; TGI (SF-268): 20.9 µM; CC50 (SF-268; [3]): 54.2 µM; GI50 (SNB-19 [1]): 6.3 µM; TGI (SNB-19 [1]): 20.7 µM; CC50 (SNB-19 [1]; [3]): 52.7 µM; GI50 (SNB-75): 2.69 µM; TGI (SNB-75): 14.9 µM; CC50 (SNB-75; [3]): 38.6 µM; GI50 (M14): 2.81 µM; TGI (M14): 10.8 µM; CC50 (M14; [3]): 72.6 µM; GI50 (SK-MEL-5): 3.79 µM; TGI (SK-MEL-5): 14 µM; CC50 (SK-MEL-5; [3]): 41.2 µM; GI50 (IGROV-1): 3.62 µM; TGI (IGROV-1): 13.6 µM; CC50 (IGROV-1; [3]): 45.5 µM; GI50 (OVCAR-4): 4.37 µM; LC50 (OVCAR-4): 41.4 µM; TGI (OVCAR-4): 15.8 µM; GI50 (OVCAR-8): 2.61 µM; TGI (OVCAR-8): 8.56 µM; CC50 (OVCAR-8; [3]): 47.6 µM; GI50 (786-0): 2.27 µM; LC50 (concentration giving net 50% loss of initial cells) (786-0): 13.8 µM; TGI (786-0): 5.06 µM; GI50 (A498): 14.8 µM; LC50 (concentration giving net 50% loss of initial cells) (A498): 54.4 µM; TGI (A498): 28.4 µM; GI50 (ACHN): 3.64 µM; TGI (ACHN): 13 µM; CC50 (ACHN; [3]): 38.4 µM; GI50 (RXF 393): 2.33 µM; TGI (RXF 393): 4.18 µM; CC50 (RXF 393; [3]): 7.49 µM; GI50 (SN12C): 2.64 µM; TGI (SN12C): 6.17 µM; CC50 (SN12C; [3]): 81.2 µM; GI50 (TK-10): 4.94 µM; TGI (TK-10): 15.8 µM; CC50 (TK-10; [3]): 40.4 µM; GI50 (PC-3): 4.46 µM; TGI (PC-3): 15.7 µM; CC50 (PC-3; [3]): 43.3 µM; GI50 (MDA-MB-231): 3.62 µM; LC50 (concentration giving net 50% loss of initial cells) (MDA-MB-231): 40.5 µM; TGI (MDA-MB-231): 10.2 µM; GI50 (Hs-578T): 6.65 µM; LC50 (Hs-578T): > 100 µM; TGI (Hs-578T): 43 µM; GI50 (BT-549): 2.3 µM; TGI (BT-549): 5.61 µM; CC50 (BT-549; [3]): 18.7 µM; GI50 (MDA-MB-468): 1.99 µM; TGI (MDA-MB-468): 4.3 µM; CC50 (MDA-MB-468; [3]): 9.3 µM; growth at 10 µM (HOP-92): 71.6%; growth at 10 µM (SF-539): -62.7%; growth at 10 µM (SNB-19 [2]): 53.6%

Reference: ChEMBL document CHEMBL4033712, “Synthesis and biological evaluation of new C-12(α/β)-(N-) sulfamoyl-phenylamino-14-deoxy-andrographolide derivatives as potent anti-cancer agents” (Bioorg Med Chem Lett, 2017)
